The record followed here is ChEMBL document CHEMBL1136742, “New isomeric azine-bridged dinuclear platinum(II) complexes circumvent cross-resistance to cisplatin” (J Med Chem, 2003).

Format in all cases: functional, cell-based
The subject of one experiment is MCF7. The experiment is described as follows: In vitro cytotoxicity against human tumor MCF-7 cell line (breast cancer). In a few lines: (§1)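 Cells kept in log-phase culture in RPMI 1640 with Hepes and phenol red, 10% FCS, penicillin 100 IU/mL and streptomycin 100 µg/mL. Complexes dissolved in water and diluted in full medium, then added after 48 h preincubation in 96-well plates. Incubation 120 h at 37 °C, 8.5% CO2. IC50 read by sulforhodamine-B microculture test.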

The next experiment has as its system WiDr. The experiment is described as follows: In vitro cytotoxicity against human tumor WIDR cell line (colon cancer). In a few lines: as §1
The next experiment relates to EVSA-T. As to the kind of experiment: In vitro cytotoxicity against human tumor EVSA-T cell line (breast cancer). In a few lines:
as §1

Another experiment deals with M19-MEL. The experiment is described as follows: In vitro cytotoxicity against human tumor M19 cell line (melanoma cancer). In a few lines: as §1
The subject of a further experiment is NCI-H226. The experiment is described as follows: In vitro cytotoxicity against human tumor H226 cell line (nonsmall cell lung cancer). In a few lines:
as §1

The test system of a further experiment is A498. The experiment is described as follows: In vitro cytotoxicity against human tumor A498 cell line (renal cancer). The essentials: as §1
The subject of a further experiment is IGROV-1. The experiment is described as follows: In vitro cytotoxicity against human tumor IGROV cell line (ovarian cancer). The essentials:
as §1

For experiment [1], the system named is L1210. The experiment is described as follows: In vitro cytotoxicity against mouse tumor L1210 cell line (sensitive to Cisplatin). In a few lines: (§2)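 Suspension culture in RPMI 1640 with 10% heat-inactivated fetal calf serum, no antibiotics, 37 °C, 5% CO2. Cells seeded at 10^5 cells/mL in 96-well plates and exposed 48 h to a range of platinum complex concentrations. MTT added, 4 h at 37 °C, then wash with PBS. Dye taken up in 2-propanol, absorbance read at 570 nm. IC50 taken as 50% absorbance drop versus drug-free control.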

Experiment [2] relates to L1210. As to the kind of experiment: Ratio of in vitro cytotoxicity against mouse tumor L1210 cell line (resistant to Cisplatin) to that of sensitive L1210 cell line. The essentials: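 Resistant and sensitive L1210 cells in suspension culture, RPMI 1640 with 10% heat-inactivated FCS, no antibiotics, 37 °C, 5% CO2. Cells seeded at 10^5 cells/mL and exposed 48 h to platinum complexes. MTT read at 570 nm after solubilizing in 2-propanol. IC50 is 50% absorbance drop versus control; ratio is resistant IC50 over sensitive IC50.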

For experiment [3], the system named is L1210. The experiment is described as follows: In vitro cytotoxicity against mouse tumor L1210 cell line (resistant to Cisplatin). In a few lines: as §2

On to CISPLATIN [listing 1 of 2 here], for which the IC50 in the experiment on MCF7 was 2.3 µM; in the experiment on WiDr it was 3.2 µM; in the experiment on EVSA-T it was 1.4 µM; in the experiment with M19-MEL it was 1.9 µM; in the experiment on NCI-H226 it was 10.9 µM; in the experiment on A498 it was 7.5 µM. Further, the IC50 in the experiment with IGROV-1 came out at 0.6 µM; in the experiment on L1210 [1], 2.2 µM.
As for CISPLATIN [listing 2 of 2 here], the Ratio in the experiment with L1210 [2] turned out to be 6.6.
“[{cis-Pt(NH3)2Cl}2(-pdn)](NO3)2 [listing 1 of 2 here]”: the IC50 is 23 µM with MCF7; 13.3 µM in the experiment with WiDr; greater than 85.2 µM in the experiment with EVSA-T; 7.2 µM in the experiment on M19-MEL; greater than 85.2 µM in the experiment with NCI-H226; 53 µM with A498. For the same substance, the figures for the IC50 with IGROV-1, in the experiment on L1210 [3] and in the experiment on L1210 [1] were 0.2 µM, 21.3 µM and 5.7 µM, respectively.
“[{cis-Pt(NH3)2Cl}2(-pdn)](NO3)2 [listing 2 of 2 here]”: the Ratio with L1210 [2] was determined as 3.7.
“[{cis-Pt(NH3)2Cl}2(-pzn)](NO3)2 [listing 1 of 2 here]”: the IC50 is 17 µM in the experiment on MCF7; 2.4 µM with WiDr; 47 µM in the experiment with EVSA-T; 20.9 µM in the experiment with M19-MEL; greater than 85.2 µM in the experiment with NCI-H226; 63.5 µM with A498. In addition, the IC50 in the experiment with IGROV-1 amounted to 1 µM; with L1210 [3], 3.5 µM; with L1210 [1] it was 1 µM.
In the case of “[{cis-Pt(NH3)2Cl}2(-pzn)](NO3)2 [listing 2 of 2 here]”, the Ratio in the experiment on L1210 [2] stood at 3.5.
On to “[{cis-Pt(NH3)2Cl}2(-pzn)]Cl2 [listing 1 of 2 here]”, for which the IC50 in the experiment on MCF7 is 15.5 µM; in the experiment on WiDr, 2 µM; with EVSA-T it was 42.5 µM; with M19-MEL, 21.4 µM; with NCI-H226, greater than 91.9 µM; with A498, 54.1 µM. For the same substance, the figures for the IC50 in the experiment with IGROV-1, in the experiment on L1210 [3] and with L1210 [1] were 0.8 µM, 2.5 µM and 1.2 µM, respectively.
“[{cis-Pt(NH3)2Cl}2(-pzn)]Cl2 [listing 2 of 2 here]”: the Ratio in the experiment with L1210 [2] was determined as 2.1.
